Hits are enriched below; roughly 1.6% of the tested compounds scored in any of these assays.
STEP block: STEP phosphatase inhibitors, primary screen, biochemical, fluorescence intensity, uHTS. inhibition, % at 20 µM. AID 588621, 2011. recombinant STEP, OMFP fluorogenic substrate. 0.25% of 360,000 active;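 active means inhibition at 20 µM, scaled per plate between control wells, above about 37%, limit read from the data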;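 further: 0% = DMSO with enzyme and substrate and 100% = substrate only without enzyme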
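material = STEP tyrosine phosphatase | reagent = fluorogenic phosphatase substrate OMFP at 25 µM final | doses = single compound dose of 20 µM, 1% DMSO final | schedule = 20 min reaction, room temperature, in the dark | measured by = fluorescence, 480/540 nm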
LMPTP inh: LMPTP phosphatase inhibitors, primary screen, biochemical, fluorescence intensity, uHTS. Low molecular weight phosphotyrosine protein phosphatase (Homo sapiens), P24666. recombinant LMPTP-A, OMFP fluorogenic substrate. inhibition, % at 20 µM. 0.22% of 360,000 active;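 active means compounds that cut the enzyme signal by at least half of the control window in the single-dose screen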;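 further: plate controls were DMSO wells with enzyme plus substrate for no effect and substrate without enzyme for full effect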
Target sequence (P24666 whole entry, looked up): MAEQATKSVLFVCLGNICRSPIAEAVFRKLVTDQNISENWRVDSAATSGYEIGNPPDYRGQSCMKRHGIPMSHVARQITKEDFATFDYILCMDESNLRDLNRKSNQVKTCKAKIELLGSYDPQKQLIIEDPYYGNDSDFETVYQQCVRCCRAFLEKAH
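Assay system: LMPTP-A, protein tyrosine phosphatase of low molecular weight / Medium: pH 6.0 Bis-Tris buffer with DTT and Triton X-100 / Schedule: 50 min enzyme reaction at room temperature, protected from light / Measured by: endpoint fluorescence intensity from OMFP dephosphorylation / Read-out basis: % inhibition relative to no-enzyme and uninhibited control wells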
F508del corr: F508del CFTR correction, initial screen, CFBE line, single point | 0.36% of 350,000 active | activity (quench increase), % at 7.58 µM | CFBE cells, YFP halide quenching; stimulated with forskolin plus potentiator P3; % fluorescence drop versus neutral controls;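 active means mean added fluorescence quench of at least 8% versus neutral control, with both replicates also reaching 8%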;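 further: cells transiently co-express mutant CFTR-F508del with the halide-sensitive YFP; corrector assay measuring rescue of mutant channel to the surface after 24 h compound exposure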
Scp1 inh: Scp-1 phosphatase inhibitors, primary screen, biochemical, colorimetric, uHTS; inhibition, % at 20 µM; Recombinant Scp1, phosphopeptide, malachite green phosphate absorbance; Carboxy-terminal domain RNA polymerase II polypeptide A small phosphatase 1 (Homo …; 0.88% of 340,000 active;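 active means inhibition above about 50% at 20 µM, limit read from the data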;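 further: plate controls were DMSO wells with enzyme for no effect and wells lacking enzyme for full effect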
Target sequence (Q9GZU7 76-261 limits assumed): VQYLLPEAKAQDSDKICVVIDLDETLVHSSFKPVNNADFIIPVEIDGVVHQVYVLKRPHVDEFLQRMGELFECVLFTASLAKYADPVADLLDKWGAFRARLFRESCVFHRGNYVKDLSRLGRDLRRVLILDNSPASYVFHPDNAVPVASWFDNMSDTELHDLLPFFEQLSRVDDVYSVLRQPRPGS
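System: SCP-1 catalytic domain; Reagent: Phospho 17-mer peptide substrate; Doses: one concentration, 20 µM, with 1.0% DMSO; Incubation: 45 min room-temperature reaction, 5 min colour, 30 min stabiliser; Signal: Phosphate-binding colour reagent, absorbance read at 630 nm.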
DNMT1 inh: human DNMT1 methyltransferase inhibitors, primary screen, biochemical, molecular beacon, fluorescence, HinP1I cleavage, uHTS; inhibition (reported as % activation of signal), % at 10 µM; DNA (cytosine-5)-methyltransferase 1 (Homo sapiens), P26358; 0.83% of 360,000 active; AID 588458, 2011; in the data active means inhibition above about 50%
SUMO1-SIM PPI: modulators of SUMO1 protein-protein interactions, primary screen, biochemical, uHTS; Small ubiquitin-related modifier 1 (Homo sapiens), P63165; SUMO1 binding to a labelled peptide, TR-FRET, 1 h; inhibition, % at 20 µM; 0.33% of 360,000 active; AID 602429, 2012; in the data active means inhibition above about 37%
Target sequence (P63165 whole entry, looked up): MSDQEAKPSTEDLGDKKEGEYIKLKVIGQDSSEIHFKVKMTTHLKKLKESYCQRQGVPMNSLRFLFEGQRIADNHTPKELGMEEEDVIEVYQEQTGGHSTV
Scp-1 conf: Scp-1 phosphatase inhibitors, retest, confirmation, biochemical, colorimetric, single concentration; shares compounds with Scp1 inh; recombinant SCP-1 catalytic domain, phosphate release, malachite green absorbance; inhibition, % at 20 µM; 61% of 2,500 active; AID 540281, 2011;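 further: plate controls were DMSO with enzyme for no effect and buffer wells lacking enzyme for full effect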
Scp-1 MG ctr: colorimetric readout interference by compounds, confirmation, artefact control for Scp-1 inhibitor project, biochemical, single concentration | shares compounds with Scp1 inh | Colorimetric interference counterscreen, malachite green absorbance 630 nm | apparent inhibition (interference), % at 20 µM | 2,500 tested, under 10 active | AID 540313, 2011;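 further: compounds added after enzyme reaction finished so only phosphate colour detection is probed; plate controls were DMSO wells with completed Scp-1 reaction for no effect and substrate wells lacking enzyme for full effect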
Scp1 DSF: Scp-1 binding by thermal shift, confirmation, orthogonal assay for Scp-1 inhibitor project, biophysical, differential scanning fluorimetry; AID 540329, 2011; shares compounds with Scp1 inh; 25% of 1,500 active; Recombinant SCP1, Sypro Orange thermal shift Tm; thermal shift relative to vanadate control, % at 40 µM;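 active means substances whose mean melting-temperature shift, as a percentage of the reference inhibitor's shift, reaches about 5.3%, limit read from the data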;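 further: 0% = Tm of DMSO wells and 100% = Tm with sodium orthovanadate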
* = called active by the depositor; . = no result shown.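 How the source made its calls, unless noted: active means inhibition of at least 30% at 20 µM; inactive means the rest.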

SMILES	STEP block	LMPTP inh	F508del corr	Scp1 inh	DNMT1 inh	SUMO1-SIM PPI	Scp-1 conf	Scp-1 MG ctr	Scp1 DSF
O=C(NNC(=O)c1ccccc1Cl)c1cccs1	0.9	1.3	.	75.7*	0.5	2.6	-20.6	-16.4	.
NC(=O)COC(=O)c1ccc(S(=O)(=O)NCc2ccco2)cc1	5.6	0.8	-0.1	63.3*	28.9	2.3	68.9*	-0.8	0.2
C[C@@H](NC(=O)c1ncn2c1c(=O)[nH]c1cccnc12)c1ccccc1	0.5	2.0	-1.1	.	5.1	14.7	.	.	.
c1ccc(-c2cn3ccccc3n2)cc1	-0.9	3.4	-3.2	-3.8	2.7	0.0	.	.	.
O=C(NNC(=O)c1ccccc1Br)c1ccc2nc[nH]c2c1	18.3	4.7	0.7	73.4*	21.9	11.8	66.0*	-9.6	3.0
CCOC(=O)CSc1[nH]c(=O)cc(C)c1C#N	-2.3	-1.3	.	50.1*	1.0	-1.6	-26.6	-22.4	.
CN1CCN(S(=O)(=O)c2cccc(C(=O)N(C)CC(=O)Nc3ccc(F)c(F)c3F)c2)CC1	2.9	-0.4	1.5	94.7*	1.8	4.2	17.4	-9.0	.
CC(C)Oc1ccc(C(=O)Nc2ccc(N3CCN(C(=O)c4ccco4)CC3)cc2)cc1	0.8	-1.3	-1.1	-10.1	-3.6	8.3	.	.	.
C#CCn1c(=NC(=O)CN2C(=O)CCC2=O)sc2cccc(OC)c21	8.3	-1.4	-3.2	-2.7	19.2	2.9	.	.	.
C[C@@H]1CN([C@@H](C)CO)C(=O)c2cc(NS(=O)(=O)c3ccc(F)cc3)ccc2O[C@@H](C)CCCCO[C@H]1CN(C)S(=O)(=O)c1cn(C)cn1	.	.	-1.0	.	.	.	.	.	.
COC(=O)c1ccc(NC(=O)c2cn(-c3cccc(C)n3)cn2)cc1	-7.6	-2.7	.	-1.5	-20.8	4.0	.	.	.
c1cc(N2CCCCC2)nc(N2CCCCC2)n1	-4.5	-0.9	2.2	-12.4	-0.2	2.6	.	.	.
COc1cccc(C(=O)OCC(=O)Nc2sc3c(c2C(N)=O)CCC3)c1O	4.9	10.8	1.8	61.9*	48.5	34.3	72.4*	-6.0	9.7*
O=C1NCCCC2c3c(cc(Br)c(O)c3Br)OC12N1CCCCC1 (stereo not drawn)	-2.2	1.0	.	57.1*	1.3	4.3	-9.0	-20.2	.
O=C(COC(=O)/C=C/c1ccco1)Nc1ccc(F)cc1Cl	6.3	1.3	-3.3	50.3*	24.1	-6.7	36.3*	-19.5	-11.4
COc1cc(OC)cc(C(=O)NC(c2ccccc2)c2ccccc2)c1	1.6	-0.5	-1.5	-9.4	0.1	-2.1	.	.	.
Cc1ccc(NC(=O)c2cn(-c3cccc(C)n3)cn2)cc1	-0.4	-1.7	.	67.4*	-1.0	0.6	-5.6	-12.9	.
